Data as given in ChEMBL document CHEMBL5365542, “Difluoromethyl-1,3,4-oxadiazoles Are Selective, Mechanism-Based, and Essentially Irreversible Inhibitors of Histone Deacetylase 6” (J Med Chem, 2023).
Activity calls are given as the source filed them. The rule behind the calls is not given here.

What was measured:
[1] = system: T1, Histone deacetylase 6 (Danio rerio), F8W4B7 [Y745F]; assay: Irreversible inhibition of Danio rerio HDAC6 Y745F mutant catalytic domain 2 assessed as enzyme catalysed ring opening by measuring reduction in 2-(benzylamino)-N'-(2,2,2-trifluoroacetyl)pyrimidine-5-carbohydrazide formation at 100 uM incubated overnight by LC-MS analysis
T1 sequence (whole entry): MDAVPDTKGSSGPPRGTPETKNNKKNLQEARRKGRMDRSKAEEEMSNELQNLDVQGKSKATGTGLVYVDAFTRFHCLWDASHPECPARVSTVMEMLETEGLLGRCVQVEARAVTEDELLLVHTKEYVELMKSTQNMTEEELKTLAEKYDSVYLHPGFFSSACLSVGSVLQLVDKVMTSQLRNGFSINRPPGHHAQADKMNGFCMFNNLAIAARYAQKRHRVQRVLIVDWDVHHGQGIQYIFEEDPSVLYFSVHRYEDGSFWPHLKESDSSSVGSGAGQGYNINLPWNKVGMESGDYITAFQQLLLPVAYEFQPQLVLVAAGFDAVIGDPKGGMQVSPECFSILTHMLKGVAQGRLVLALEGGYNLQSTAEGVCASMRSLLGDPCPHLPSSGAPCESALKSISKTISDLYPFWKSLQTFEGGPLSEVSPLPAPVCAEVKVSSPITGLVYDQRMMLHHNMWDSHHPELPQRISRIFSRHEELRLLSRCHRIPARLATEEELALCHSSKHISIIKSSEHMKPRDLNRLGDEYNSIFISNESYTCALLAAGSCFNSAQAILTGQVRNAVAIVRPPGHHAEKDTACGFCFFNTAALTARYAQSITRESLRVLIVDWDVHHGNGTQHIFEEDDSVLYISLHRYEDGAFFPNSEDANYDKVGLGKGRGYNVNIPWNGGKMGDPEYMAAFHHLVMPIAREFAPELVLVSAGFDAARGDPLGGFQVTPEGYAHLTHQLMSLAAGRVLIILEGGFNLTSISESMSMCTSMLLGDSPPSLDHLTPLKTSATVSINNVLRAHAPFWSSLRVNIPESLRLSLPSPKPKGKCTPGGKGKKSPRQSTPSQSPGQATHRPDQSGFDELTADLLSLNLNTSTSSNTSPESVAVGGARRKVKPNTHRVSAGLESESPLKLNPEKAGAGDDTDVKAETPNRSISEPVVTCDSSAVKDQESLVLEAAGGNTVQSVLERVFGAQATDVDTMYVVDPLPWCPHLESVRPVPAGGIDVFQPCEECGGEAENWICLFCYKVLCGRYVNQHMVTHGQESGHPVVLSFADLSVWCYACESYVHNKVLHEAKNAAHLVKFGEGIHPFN
Summary of the method: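 Zebrafish HDAC6 CD2 mutants were made by site-directed mutagenesis and expressed in BL21(DE3). Enzyme at 50 μM was incubated overnight with 100 μM inhibitor in 50 mM HEPES pH 7.5, 100 mM KCl, 1 mM TCEP, 5% glycerol; an enzyme-free control was included. Protein was methanol-precipitated and filtered, and products were analysed by C18 UPLC-MS with a 2-min gradient.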

[2] = molecular target: T2, Protein deacetylase HDAC6 (Homo sapiens, UniProt Q9UBN7); assay: Inhibition of N-terminal GST tagged human recombinant HDAC6 (1 to 1215 residues) expressed in Sf9 insect cells using Z-Lys(Ac)-AMC as fluorogenic substrate preincubated for 5 mins followed by substrate addition and measured after 90 mins by microplate reader analysis
T2 sequence (Q9UBN7 whole entry): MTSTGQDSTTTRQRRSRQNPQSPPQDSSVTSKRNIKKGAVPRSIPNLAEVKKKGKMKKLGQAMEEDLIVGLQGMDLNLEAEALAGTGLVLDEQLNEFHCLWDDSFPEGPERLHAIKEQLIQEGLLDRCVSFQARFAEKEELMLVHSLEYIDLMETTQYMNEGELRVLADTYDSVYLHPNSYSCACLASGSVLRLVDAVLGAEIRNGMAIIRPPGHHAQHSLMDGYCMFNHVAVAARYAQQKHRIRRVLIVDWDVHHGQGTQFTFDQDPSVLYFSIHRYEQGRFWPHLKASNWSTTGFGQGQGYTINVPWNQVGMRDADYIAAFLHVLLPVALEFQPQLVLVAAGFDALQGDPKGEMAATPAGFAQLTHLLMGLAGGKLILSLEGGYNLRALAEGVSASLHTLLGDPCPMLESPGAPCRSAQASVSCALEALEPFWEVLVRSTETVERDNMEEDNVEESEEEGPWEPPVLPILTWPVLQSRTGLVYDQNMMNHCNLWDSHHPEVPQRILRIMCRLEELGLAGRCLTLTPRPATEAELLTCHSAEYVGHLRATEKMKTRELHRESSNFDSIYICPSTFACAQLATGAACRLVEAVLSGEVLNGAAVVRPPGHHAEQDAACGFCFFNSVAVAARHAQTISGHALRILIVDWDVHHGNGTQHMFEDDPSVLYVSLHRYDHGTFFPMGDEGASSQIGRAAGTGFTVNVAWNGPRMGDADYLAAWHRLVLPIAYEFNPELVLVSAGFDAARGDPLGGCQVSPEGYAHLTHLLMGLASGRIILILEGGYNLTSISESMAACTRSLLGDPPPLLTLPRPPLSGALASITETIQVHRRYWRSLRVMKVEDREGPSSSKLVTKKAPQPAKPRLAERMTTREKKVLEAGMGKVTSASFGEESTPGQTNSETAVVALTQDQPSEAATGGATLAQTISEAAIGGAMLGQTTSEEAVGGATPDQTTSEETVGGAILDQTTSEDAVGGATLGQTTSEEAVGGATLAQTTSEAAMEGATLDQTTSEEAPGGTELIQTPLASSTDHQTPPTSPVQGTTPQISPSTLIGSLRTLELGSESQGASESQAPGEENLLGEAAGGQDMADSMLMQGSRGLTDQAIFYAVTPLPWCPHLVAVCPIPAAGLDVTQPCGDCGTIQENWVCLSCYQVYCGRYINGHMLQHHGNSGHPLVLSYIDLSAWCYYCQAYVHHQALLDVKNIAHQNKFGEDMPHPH

Row | Structure (SMILES) | inhibition [1] | IC50 [2]
1 | FC(F)(F)c1nnc(-c2cnc(NCc3ccccc3)nc2)o1 | inactive | 840 nM
2 | FC(F)c1nnc(-c2cnc(NCc3ccccc3)nc2)o1 | inactive | 347 nM
